Assays:
Type in all cases: functional
CCRF-CEM = test: Cytotoxicity against human CCRF-CEM cells assessed as growth inhibition at 10 uM after 48 hrs by sulphorhodamine B assay; conditions: read-out: GI
Outline: (§1)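 NCI-60 one-dose screen per the NCI Drug Evaluation Branch protocol. Cells given a single 10 µM concentration with 48 h continuous exposure. Growth estimated by sulphorhodamine B protein assay. Result expressed as percentage growth inhibition relative to untreated growth.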

HOP-92 = test: Cytotoxicity against human HOP92 cells assessed as growth inhibition at 10 uM after 48 hrs by sulphorhodamine B assay; conditions: HOP-92, 48 h, read-out: GI; outline: as §1
SK-OV-3 = test: Cytotoxicity against human SKOV3 cells assessed as growth inhibition at 10 uM after 48 hrs by sulphorhodamine B assay; conditions: SK-OV-3, 48 h, read-out: GI; outline: as §1
SK-MEL-2 = test: Cytotoxicity against human SK-MEL-2 cells assessed as growth inhibition at 10 uM after 48 hrs by sulphorhodamine B assay; conditions: SK-MEL-2, 48 h, read-out: GI; outline: as §1
SNB-75 = test: Cytotoxicity against human SNB75 cells assessed as growth inhibition at 10 uM after 48 hrs by sulphorhodamine B assay; conditions: SNB-75, 48 h, read-out: GI; outline: as §1
MDA-MB-435 = test: Cytotoxicity against human MDA-MB-435 cells assessed as growth inhibition at 10 uM after 48 hrs by sulphorhodamine B assay; conditions: MDA-MB-435, 48 h, read-out: GI; outline: as §1
A498 = test: Cytotoxicity against human A498 cells assessed as growth inhibition at 10 uM after 48 hrs by sulphorhodamine B assay; conditions: A498, 48 h, read-out: GI; outline: as §1
HCT-15 = test: Cytotoxicity against human HCT15 cells assessed as growth inhibition at 10 uM after 48 hrs by sulphorhodamine B assay; conditions: HCT-15, 48 h, read-out: GI; outline: as §1
HL-60(TB) = test: Cytotoxicity against human HL-60(TB) cells assessed as growth inhibition at 10 uM after 48 hrs by sulphorhodamine B assay; conditions: HL-60, 48 h, read-out: GI
Outline: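 NCI-60 one-dose primary screen run to the Drug Evaluation Branch protocol. Cells are exposed to a single 10 µM concentration for 48 h continuously, and growth is read by SRB protein assay. Data are reported as percent growth of treated cells, expressed as % growth inhibition.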

UACC-62 = test: Cytotoxicity against human UACC62 cells assessed as growth inhibition at 10 uM after 48 hrs by sulphorhodamine B assay; conditions: UACC-62, 48 h, read-out: GI; outline: as §1
[1] = Cytotoxicity against human EKVX cells assessed as growth inhibition at 10 uM after 48 hrs by sulphorhodamine B assay; conditions: read-out: GI; outline: as §1
PC-3 = test: Cytotoxicity against human PC3 cells assessed as growth inhibition at 10 uM after 48 hrs by sulphorhodamine B assay; conditions: PC-3, 48 h, read-out: GI; outline: as §1
SNB-19 = test: Cytotoxicity against human SNB19 cells assessed as growth inhibition at 10 uM after 48 hrs by sulphorhodamine B assay; conditions: SNB-19, 48 h, read-out: GI; outline: as §1
CAKI-1 = test: Cytotoxicity against human Caki1 cells assessed as growth inhibition at 10 uM after 48 hrs by sulphorhodamine B assay; conditions: CAKI-1, 48 h, read-out: GI; outline: as §1
OVCAR-4 = test: Cytotoxicity against human OVCAR4 cells assessed as growth inhibition at 10 uM after 48 hrs by sulphorhodamine B assay; conditions: OVCAR-4, 48 h, read-out: GI; outline: as §1
MOLT-4 = test: Cytotoxicity against human MOLT4 cells assessed as growth inhibition at 10 uM after 48 hrs by sulphorhodamine B assay; conditions: MOLT-4, 48 h, read-out: GI; outline: as §1
Hs-578T = test: Cytotoxicity against human Hs578T cells assessed as growth inhibition at 10 uM after 48 hrs by sulphorhodamine B assay; conditions: read-out: GI; outline: as §1
SF-268 = test: Cytotoxicity against human SF268 cells assessed as growth inhibition at 10 uM after 48 hrs by sulphorhodamine B assay; conditions: SF-268, 48 h, read-out: GI; outline: as §1
LOX IMVI = test: Cytotoxicity against human LOXIMVI cells assessed as growth inhibition at 10 uM after 48 hrs by sulphorhodamine B assay; conditions: read-out: GI; outline: as §1
U-251 = test: Cytotoxicity against human U251 cells assessed as growth inhibition at 10 uM after 48 hrs by sulphorhodamine B assay; conditions: U-251, 48 h, read-out: GI; outline: as §1
RXF 393 = test: Cytotoxicity against human RXF393 cells assessed as growth inhibition at 10 uM after 48 hrs by sulphorhodamine B assay; conditions: RXF 393, 48 h, read-out: GI; outline: as §1
A549 = test: Cytotoxicity against human A549 cells assessed as growth inhibition at 10 uM after 48 hrs by sulphorhodamine B assay; conditions: A549, 48 h, read-out: GI; outline: as §1
HCT-116 = test: Cytotoxicity against human HCT116 cells assessed as growth inhibition at 10 uM after 48 hrs by sulphorhodamine B assay; conditions: HCT-116, 48 h, read-out: GI; outline: as §1
M14 = test: Cytotoxicity against human M14 cells assessed as growth inhibition at 10 uM after 48 hrs by sulphorhodamine B assay; conditions: M14, 48 h, read-out: GI; outline: as §1
SR = test: Cytotoxicity against human SR cells assessed as growth inhibition at 10 uM after 48 hrs by sulphorhodamine B assay; conditions: read-out: GI; outline: as §1
HT-29 = test: Cytotoxicity against human HT-29 cells assessed as growth inhibition at 10 uM after 48 hrs by sulphorhodamine B assay; conditions: HT-29, 48 h, read-out: GI; outline: as §1
MDA-MB-468 = test: Cytotoxicity against human MDA-MB-468 cells assessed as growth inhibition at 10 uM after 48 hrs by sulphorhodamine B assay; conditions: MDA-MB-468, 48 h, read-out: GI; outline: as §1
IGROV-1 = test: Cytotoxicity against human IGROV1 cells assessed as growth inhibition at 10 uM after 48 hrs by sulphorhodamine B assay; conditions: IGROV-1, 48 h, read-out: GI; outline: as §1
SK-MEL-5 = test: Cytotoxicity against human SK-MEL-5 cells assessed as growth inhibition at 10 uM after 48 hrs by sulphorhodamine B assay; conditions: SK-MEL-5, 48 h, read-out: GI; outline: as §1
DU-145 = test: Cytotoxicity against human DU145 cells assessed as growth inhibition at 10 uM after 48 hrs by sulphorhodamine B assay; conditions: DU-145, 48 h, read-out: GI; outline: as §1
T47D = test: Cytotoxicity against human T47D cells assessed as growth inhibition at 10 uM after 48 hrs by sulphorhodamine B assay; conditions: read-out: GI; outline: as §1
NCI/ADR-RES = test: Cytotoxicity against human NCI/ADR-RES cells assessed as growth inhibition at 10 uM after 48 hrs by sulphorhodamine B assay; conditions: read-out: GI; outline: as §1
MCF7 = test: Cytotoxicity against human MCF7 cells assessed as growth inhibition at 10 uM after 48 hrs by sulphorhodamine B assay; conditions: MCF7, 48 h, read-out: GI; outline: as §1
NCI-H522 = test: Cytotoxicity against human NCI-H522 cells assessed as growth inhibition at 10 uM after 48 hrs by sulphorhodamine B assay; conditions: NCI-H522, 48 h, read-out: GI; outline: as §1
OVCAR-5 = test: Cytotoxicity against human OVCAR5 cells assessed as growth inhibition at 10 uM after 48 hrs by sulphorhodamine B assay; conditions: OVCAR-5, 48 h, read-out: GI; outline: as §1
NCI-H23 = test: Cytotoxicity against human NCI-H23 cells assessed as growth inhibition at 10 uM after 48 hrs by sulphorhodamine B assay; conditions: NCI-H23, 48 h, read-out: GI; outline: as §1
RPMI-8226 = test: Cytotoxicity against human RPMI8226 cells assessed as growth inhibition at 10 uM after 48 hrs by sulphorhodamine B assay; conditions: RPMI-8226, 48 h, read-out: GI; outline: as §1
UO-31 = test: Cytotoxicity against human UO31 cells assessed as growth inhibition at 10 uM after 48 hrs by sulphorhodamine B assay; conditions: UO-31, 48 h, read-out: GI; outline: as §1
K562 = test: Cytotoxicity against human K562 cells assessed as growth inhibition at 10 uM after 48 hrs by sulphorhodamine B assay; conditions: K562, 48 h, read-out: GI; outline: as §1
SF-295 = test: Cytotoxicity against human SF295 cells assessed as growth inhibition at 10 uM after 48 hrs by sulphorhodamine B assay; conditions: SF-295, 48 h, read-out: GI; outline: as §1
ACHN = test: Cytotoxicity against human ACHN cells assessed as growth inhibition at 10 uM after 48 hrs by sulphorhodamine B assay; conditions: read-out: GI; outline: as §1

Q: With `COc1ccc(-c2c3c(nc4ncnc(N)c24)C(C)CCC3)cc1` (stereo unspecified) as the compound, how does the inhibition of growth at 10 µM (CCRF-CEM) read?
A: Its inhibition of growth at 10 µM is 23%.

Q: And the inhibition of growth at 10 µM (HOP-92)?
A: The inhibition of growth at 10 µM was 20.4%.

Q: And the inhibition of growth at 10 µM (SK-OV-3)?
A: Its inhibition of growth at 10 µM is < 10%.

Q: And the inhibition of growth at 10 µM (SK-MEL-2)?
A: Its inhibition of growth at 10 µM is < 10%.

Q: What about the inhibition of growth at 10 µM (SNB-75) of the same compound?
A: The inhibition of growth at 10 µM was 20.5%.

Q: What about the inhibition of growth at 10 µM (MDA-MB-435) of the same compound?
A: The inhibition of growth at 10 µM was < 10%.

Q: And the inhibition of growth at 10 µM (A498)?
A: Its inhibition of growth at 10 µM is < 10%.

Q: What about the inhibition of growth at 10 µM (HCT-15) of the same compound?
A: The inhibition of growth at 10 µM was 20%.

Q: What about the inhibition of growth at 10 µM (HL-60(TB)) of the same compound?
A: Its inhibition of growth at 10 µM is < 10%.

Q: What about the inhibition of growth at 10 µM (UACC-62) of the same compound?
A: The inhibition of growth at 10 µM was 20.9%.

Q: And the inhibition of growth at 10 µM [1]?
A: Its inhibition of growth at 10 µM is 11.5%.

Q: And the inhibition of growth at 10 µM (PC-3)?
A: Its inhibition of growth at 10 µM is 15%.

Q: And the inhibition of growth at 10 µM (SNB-19)?
A: The inhibition of growth at 10 µM was 10%.

Q: And the inhibition of growth at 10 µM (CAKI-1)?
A: The inhibition of growth at 10 µM was < 10%.

Q: What about the inhibition of growth at 10 µM (OVCAR-4) of the same compound?
A: Its inhibition of growth at 10 µM is 12.6%.

Q: And the inhibition of growth at 10 µM (MOLT-4)?
A: Its inhibition of growth at 10 µM is 14.3%.

Q: What about the inhibition of growth at 10 µM (Hs-578T) of the same compound?
A: The inhibition of growth at 10 µM was < 10%.

Q: And the inhibition of growth at 10 µM (SF-268)?
A: Its inhibition of growth at 10 µM is < 10%.

Q: And the inhibition of growth at 10 µM (LOX IMVI)?
A: Its inhibition of growth at 10 µM is 13%.

Q: What about the inhibition of growth at 10 µM (U-251) of the same compound?
A: Its inhibition of growth at 10 µM is 18.5%.

Q: What about the inhibition of growth at 10 µM (RXF 393) of the same compound?
A: The inhibition of growth at 10 µM was 20.3%.

Q: And the inhibition of growth at 10 µM (A549)?
A: The inhibition of growth at 10 µM was < 10%.

Q: And the inhibition of growth at 10 µM (HCT-116)?
A: The inhibition of growth at 10 µM was 14.2%.

Q: And the inhibition of growth at 10 µM (M14)?
A: Its inhibition of growth at 10 µM is < 10%.

Q: What about the inhibition of growth at 10 µM (SR) of the same compound?
A: The inhibition of growth at 10 µM was 17.3%.

Q: What about the inhibition of growth at 10 µM (HT-29) of the same compound?
A: The inhibition of growth at 10 µM was < 10%.

Q: And the inhibition of growth at 10 µM (MDA-MB-468)?
A: The inhibition of growth at 10 µM was 11.3%.

Q: What about the inhibition of growth at 10 µM (IGROV-1) of the same compound?
A: Its inhibition of growth at 10 µM is < 10%.

Q: What about the inhibition of growth at 10 µM (SK-MEL-5) of the same compound?
A: The inhibition of growth at 10 µM was 10%.

Q: And the inhibition of growth at 10 µM (DU-145)?
A: Its inhibition of growth at 10 µM is < 10%.

Q: What about the inhibition of growth at 10 µM (T47D) of the same compound?
A: The inhibition of growth at 10 µM was 47.7%.

Q: And the inhibition of growth at 10 µM (NCI/ADR-RES)?
A: Its inhibition of growth at 10 µM is 16.3%.

Q: And the inhibition of growth at 10 µM (MCF7)?
A: Its inhibition of growth at 10 µM is < 10%.

Q: And the inhibition of growth at 10 µM (NCI-H522)?
A: The inhibition of growth at 10 µM was < 10%.

Q: What about the inhibition of growth at 10 µM (OVCAR-5) of the same compound?
A: Its inhibition of growth at 10 µM is < 10%.

Q: What about the inhibition of growth at 10 µM (NCI-H23) of the same compound?
A: Its inhibition of growth at 10 µM is < 10%.

Q: What about the inhibition of growth at 10 µM (RPMI-8226) of the same compound?
A: The inhibition of growth at 10 µM was 25%.

Q: And the inhibition of growth at 10 µM (UO-31)?
A: The inhibition of growth at 10 µM was 10.4%.

Q: What about the inhibition of growth at 10 µM (K562) of the same compound?
A: The inhibition of growth at 10 µM was 23.4%.

Q: What about the inhibition of growth at 10 µM (SF-295) of the same compound?
A: The inhibition of growth at 10 µM was < 10%.

Q: What about the inhibition of growth at 10 µM (ACHN) of the same compound?
A: The inhibition of growth at 10 µM was 10%.
